Results on two compounds are retold here after ChEMBL document CHEMBL3414437, “Synthesis of CDDO-amino acid-nitric oxide donor trihybrids as potential antitumor agents against both drug-sensitive and drug-resistant colon cancer” (J Med Chem, 2015).

The subject of series [1] is Mus musculus. Kind of series: Toxicity in nude BALB/c mouse xenografted with FU-resistant human HCT8 cells assessed as body weight level at 17.8 umol/kg administered as via oral gavage daily for 21 days (reference value: 22.3 +/- 1.9 g). The format is organism-based, HCT-8. The settings on record: in vivo, 504 h. The gist of the method: (§1)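 Male BALB/c nude mice, 6-8 weeks old, inoculated s.c. in right flank with HCT-8/5-FU cells (2 × 10^6/mouse). Once tumors reached 180-200 mm3 (9-11 days post-implantation), mice were randomized and dosed by gavage daily for 21 consecutive days in cremophor-EL/DMSO/PBS (1:1:8) (vehicle alone 0.2 mL). Body weights recorded on day 1 and day 21. Organ size, color and weights were inspected for liver, kidney, lung and heart. n = 8 per group; mean ± SD.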
(In general: In xenograft studies the graft and the host belong to different species.)

The subject of series [2] is Mus musculus. Kind of series: Toxicity in nude BALB/c mouse xenografted with FU-resistant human HCT8 cells assessed as abnormal color changes in heart at 17.8 to 35.7 umol/kg administered as via oral gavage daily for 21 days. The class given is organism-based, HCT-8. The note with it: in vivo, 504 h. The gist of the method:
(§2)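 Male BALB/c nude mice aged 6-8 weeks, implanted s.c. in the right flank with HCT-8/5-FU cells (2 × 10^6). Once tumors reached 180-200 mm3 (days 9-11), randomized to daily gavage for 21 days in cremophor-EL/DMSO/PBS (1:1:8), 0.2 mL. At the end, liver, kidney, lung and heart checked for size, colour and weight. n = 8 per group.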

A short description of series [3]: Antitumor activity against FU-resistant human HCT8 cells xenografted in nude BALB/c mouse assessed as reduction in tumor weight at 17.8 umol/kg administered as via oral gavage daily for 21 days. The class given is functional. The note with it: HCT-8, po, 504 h. The gist of the method:
(§3)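 Male BALB/c nude mice, 6–8 weeks old, inoculated s.c. in the right flank with HCT-8/5-FU cells (2 × 10^6). Once tumors reached 180–200 mm3 (days 9–11), mice were randomized (n = 8) to daily oral gavage for 21 days in cremophor-EL/DMSO/PBS (1:1:8). Tumor volume = W2(L/2), caliper-measured every other day, blinded; tumors weighed at end.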

Series [4] has as its system HCT-8. Kind of series: Inhibition of HIF-1alpha protein expression in FU-resistant human HCT8 cells at 0.25 to 1 uM incubated for 24 hrs by Western blotting method. The format is functional, cell-based. The gist of the method: (§4)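 Cells (1 x 10^6) grown 24 h in 6 cm dishes, then exposed in duplicate for 24 h to 0.25, 0.5 or 1 µM compound, with or without PTIO. Lysates (20 µg/lane) were run on 7.5% SDS-PAGE, blotted to PVDF and blocked in 5% milk. HRP secondaries with ECL detection; bands quantified by densitometry against β-actin or GAPDH. Three separate experiments, mean ± SD.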
In general terms: A western blot detects proteins with antibodies after separation by electrophoresis.

The subject of series [5] is Mus musculus. Kind of series: Toxicity in ICR mouse assessed as mouse mortality incidence at 0.60 x 10^3 to 2.38 x 10^3 umol/kg administered as single dose via oral gavage measured up to 14 days post treatment. The class given is organism-based. The settings on record: in vivo, 336 h. The gist of the method: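 Adult ICR mice of either sex were randomised and given a single oral gavage dose of 500, 1000, 1500 or 2000 mg/kg in cremophor-EL/DMSO/PBS (1:1:8). Survival, behaviour, water and food intake, body weight and activity were monitored for up to 14 days. Body weights were taken on days 0, 7 and 14.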

In series [6] the test system is Mus musculus. Kind of series: Toxicity in female ICR mouse assessed as body weight level at 2.38 x 10^3 umol/kg administered as single dose via oral gavage measured on day 14 post treatment (reference value: 19.5 +/- 0.85 g). The format is organism-based. The settings on record: in vivo.
Series [7] has as its system Mus musculus. As to the kind of experiment: Toxicity in nude BALB/c mouse xenografted with FU-resistant human HCT8 cells assessed as abnormal weight changes in kidney at 17.8 to 35.7 umol/kg administered as via oral gavage daily for 21 days. The class given is organism-based, HCT-8. The note with it: in vivo, 504 h. The gist of the method:
as §2

The subject of another series is CCD-841CoN. As to the kind of experiment: Induction of nitric oxide release in human CCD-841-CoN cells at 100 uM incubated for 150 mins by Griess assay. The class given is functional, cell-based. In outline:
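Cells (1 × 10^6/well) treated in triplicate with compound at 100 µM for 150 min. Lysates mixed with Griess reagent for 10 min at 37 °C and read at 540 nm. Nitrite quantified from a sodium nitrite standard curve; 0.4% DMSO-treated cells served as background. Mean ± SD of three experiments.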
Background: Griess reagent forms a coloured azo dye with nitrite.

Series [8] has as its system Mus musculus. Kind of series: Toxicity in male ICR mouse assessed as body weight level at 2.38 x 10^3 umol/kg administered as single dose via oral gavage measured on day 14 post treatment (reference value: 19.5 +/- 0.85 g). The format is organism-based. The settings on record: in vivo.
Series [9] deals with HCT-8. Kind of series: Induction of nitric oxide release in human HCT8 cells at 150 uM incubated for 150 mins after 150 mins of pre-treatment with 0.75 uM to 192 uM pepT1 substrate Gly-Sar by Griess assay. The format is functional, cell-based. The gist of the method: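 Cells pretreated with Gly-Sar (0.75–192 µM, nine levels) for 150 min, then given compound at 150 µM for 150 min. Intracellular nitrite in lysates measured with Griess reagent (10 min, 37 °C, 540 nm) against a sodium nitrite standard curve. Mean ± SD of three experiments.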

The nature of series [10]: Toxicity in female ICR mouse assessed as mouse mortality at 2.38 x 10^3 umol/kg administered as single dose via oral gavage measured up to 14 days post treatment. The format is organism-based. The note with it: in vivo. In outline: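 Female or male adult ICR mice, 10 per sex group, were randomised and given a single oral gavage dose of 2,000 mg/kg in cremophor-EL/DMSO/PBS (1:1:8). Total mortality was recorded over days 1–14, and body weight on days 0, 7 and 14 as mean ± SD.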

In series [11] the test system is Mus musculus. As to the kind of experiment: Toxicity in nude BALB/c mouse xenografted with FU-resistant human HCT8 cells assessed as abnormal color changes in kidney at 59.4 umol/kg administered as via oral gavage daily for 21 days. The class given is organism-based, HCT-8. The note with it: in vivo, 504 h. In outline: as §2
Series [12] relates to Mus musculus. As to the kind of experiment: Toxicity in nude BALB/c mouse xenografted with FU-resistant human HCT8 cells assessed as abnormal color changes in lung at 59.4 umol/kg administered as via oral gavage daily for 21 days. The class given is organism-based, HCT-8. The settings on record: in vivo, 504 h. The gist of the method: as §2
Series [13] has as its system Mus musculus. As to the kind of experiment: Toxicity in nude BALB/c mouse xenografted with FU-resistant human HCT8 cells assessed as abnormal weight changes in lung at 59.4 umol/kg administered as via oral gavage daily for 21 days. The format is organism-based, HCT-8. The note with it: in vivo, 504 h. In outline: as §1
The nature of series [14]: Antitumor activity against FU-resistant human HCT8 cells xenografted in nude BALB/c mouse assessed as reduction in tumor weight at 59.4 umol/kg administered as via oral gavage daily for 21 days. The class given is functional. The settings on record: HCT-8, po, 504 h. In outline:
as §3

Series [15] deals with Signal transducer and activator of transcription 3 (Homo sapiens) (UniProt P40763). Kind of series: Inhibition of STAT3 protein phosphorylation in human HCT8 cells at 1 uM incubated for 24 hrs by Western blotting method. The format is cell-based. The settings on record: HCT-8. In outline: as §4
Series [16] relates to Mus musculus. As to the kind of experiment: Toxicity in nude BALB/c mouse xenografted with FU-resistant human HCT8 cells assessed as body weight level at 59.4 umol/kg administered as via oral gavage daily for 21 days (reference value: 20.8 +/- 2.2 g). The format is organism-based, HCT-8. The note with it: in vivo, 504 h. In outline:
as §1

Series [17] relates to Mus musculus. Kind of series: Toxicity in nude BALB/c mouse xenografted with FU-resistant human HCT8 cells assessed as abnormal weight changes in heart at 59.4 umol/kg administered as via oral gavage daily for 21 days. The class given is organism-based, HCT-8. The settings on record: in vivo, 504 h. The gist of the method:
as §2

Series [18] deals with RAC-alpha serine/threonine-protein kinase (Homo sapiens) (UniProt P31749). As to the kind of experiment: Inhibition of AKT protein phosphorylation in human HCT8 cells at 1 uM incubated for 24 hrs by Western blotting method. The note with it: HCT-8. The class given is cell-based. The gist of the method: as §4
The subject of series [19] is HCT-8. Kind of series: Inhibition of ERK protein phosphorylation in FU-resistant human HCT8 cells at 1 uM incubated for 24 hrs by Western blotting method. The format is cell-based. In outline: as §4

Molecules are shown by their SMILES. The source made the active and inactive calls. No cut-off for these calls is given here.

Signal transducer and activator of transcription 3 (Homo sapiens), sequence (P40763 whole entry): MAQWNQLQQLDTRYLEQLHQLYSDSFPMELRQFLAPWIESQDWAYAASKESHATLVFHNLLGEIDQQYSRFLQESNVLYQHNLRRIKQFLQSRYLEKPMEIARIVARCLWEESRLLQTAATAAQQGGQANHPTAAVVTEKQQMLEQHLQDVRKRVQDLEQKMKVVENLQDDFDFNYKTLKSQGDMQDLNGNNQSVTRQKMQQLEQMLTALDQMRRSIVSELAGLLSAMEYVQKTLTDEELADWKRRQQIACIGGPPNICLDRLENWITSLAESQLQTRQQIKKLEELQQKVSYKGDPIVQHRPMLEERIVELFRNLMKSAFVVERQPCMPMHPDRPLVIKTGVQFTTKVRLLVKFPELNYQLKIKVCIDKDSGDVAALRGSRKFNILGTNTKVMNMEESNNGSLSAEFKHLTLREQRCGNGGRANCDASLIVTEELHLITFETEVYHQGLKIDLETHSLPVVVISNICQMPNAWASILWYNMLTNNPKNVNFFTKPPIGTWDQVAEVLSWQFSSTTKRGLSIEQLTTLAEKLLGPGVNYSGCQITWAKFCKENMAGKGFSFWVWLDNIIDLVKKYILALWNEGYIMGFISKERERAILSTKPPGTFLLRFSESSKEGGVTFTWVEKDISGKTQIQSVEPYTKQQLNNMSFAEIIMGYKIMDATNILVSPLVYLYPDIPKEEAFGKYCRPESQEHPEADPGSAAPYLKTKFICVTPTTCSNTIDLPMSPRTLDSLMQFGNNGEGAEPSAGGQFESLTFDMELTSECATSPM
RAC-alpha serine/threonine-protein kinase (Homo sapiens), sequence (P31749 whole entry): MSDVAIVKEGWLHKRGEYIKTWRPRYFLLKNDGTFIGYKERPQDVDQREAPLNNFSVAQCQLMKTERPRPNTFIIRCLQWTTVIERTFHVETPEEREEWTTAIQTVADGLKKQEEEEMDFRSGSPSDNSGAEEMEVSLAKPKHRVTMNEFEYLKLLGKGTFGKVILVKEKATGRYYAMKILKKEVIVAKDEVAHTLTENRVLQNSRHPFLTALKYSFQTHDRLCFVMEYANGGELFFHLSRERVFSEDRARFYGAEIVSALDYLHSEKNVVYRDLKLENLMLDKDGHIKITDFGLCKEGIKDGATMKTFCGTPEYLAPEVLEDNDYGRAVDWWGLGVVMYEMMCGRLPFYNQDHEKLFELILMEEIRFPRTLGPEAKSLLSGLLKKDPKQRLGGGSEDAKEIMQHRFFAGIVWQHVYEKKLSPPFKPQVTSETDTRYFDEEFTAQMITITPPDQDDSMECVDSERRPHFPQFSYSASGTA

As a reminder, the inhibition in vivo is the change of the read-out against control, counted positive when it falls. In general, mortality refers to the share of the test organisms that died. As to `CC1(C)CC[C@]2(C(=O)NCC(=O)OCC#CCOc3no[n+]([O-])c3S(=O)(=O)c3ccccc3)CC[C@]3(C)[C@H](C(=O)C=C4[C@@]5(C)C=C(C#N)C(=O)C(C)(C)[C@@H]5CC[C@]43C)[C@@H]2C1`, the Activity in the series with Mus musculus [1] is 17.5 g; in the series with Mus musculus [2] it was “Non-toxic”; with Mus musculus [5], “Non-toxic”; in the series on Mus musculus [6], 30 g; in the series on Mus musculus [7] it was “Non-toxic”; in the series on Mus musculus [8], 31.9 g. Moreover, in [3], the inhibition in vivo at 17.8 µmol/kg worked out at 49.2%. Further, the inhibition result with HCT-8 [4] is “Dose-dependent effect”. The outcome in the series with CCD-841CoN and in the series with HCT-8 [9] was inactive. For the same compound, the mortality at 336 h in series [10] worked out at 0%.

As to `COC(=O)[C@]12CCC(C)(C)C[C@H]1[C@H]1C(=O)C=C3[C@@]4(C)C=C(C#N)C(=O)C(C)(C)[C@@H]4CC[C@@]3(C)[C@]1(C)CC2` [BARDOXOLONE METHYL], the Activity result in the series on Mus musculus [11] is on record as “Non-toxic”; in the series with Mus musculus [12], “Non-toxic”; with Mus musculus [13], “Non-toxic”; in the series with Mus musculus [16] it was 16.7 g; with Mus musculus [17], “Non-toxic”. The inhibition in vivo at 59.4 µmol/kg in [14] was determined as 58.4%. Also, the inhibition entry (in [15]; in [18]; in the series with HCT-8 [19]) was “Active” each time.
